HCV core dimer: HCV core protein dimerization inhibition. TR-FRET GST/Flag-core106 dimerization, 1536-well. hit rate 0.33% among 300,000. inhibition, % at 5 µM;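 active = inhibition above the mean of all tested compounds plus 3 SD, set per screening campaign, cut at about 45% in these data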
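System: GST-tagged and Flag-tagged HCV core protein residues 1-106 / Input: core106 proteins, GST 13.5 nM and Flag 17 nM / Buffer or medium: KF-containing HEPES buffer, pH 7.45, DTT, CHAPS, BSA / Probe or stimulus: Eu-anti-GST and XL665-anti-Flag labelled anti-tag antibodies / Schedule: 4 h, 22.5 °C incubation / Technique: TR-FRET 671 and 617 nm emission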
VIM-2 inh: blocks Pseudomonas aeruginosa VIM-2 metallo-beta-lactamase; inhibition, % at 5.6 µM; hit rate 0.89% among 290,000; purified VIM-2, nitrocefin hydrolysis, epi-absorbance fluorescence;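 active = inhibition above the mean of all tested compounds plus 3 SD, cutoff set per screening run, cut at about 7.5% in these data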;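 note: red hydrolysis product quenches plate fluorescence so inhibitors raise well fluorescence; 0% = enzyme with DMSO and 100% = DMSO without enzyme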
SUMO HTRF inh: inhibitors of human SUMOylation (UBC9). P63279. HTRF SUMOylation assay, SAE1/SAE2 + UBC9, in vitro. inhibition, % at 35 µM. hit rate 0.36% among 290,000. AID 2006; in the data active = inhibition above about 50%, passing the limit was not always enough
Target sequence (P63279 whole entry, looked up): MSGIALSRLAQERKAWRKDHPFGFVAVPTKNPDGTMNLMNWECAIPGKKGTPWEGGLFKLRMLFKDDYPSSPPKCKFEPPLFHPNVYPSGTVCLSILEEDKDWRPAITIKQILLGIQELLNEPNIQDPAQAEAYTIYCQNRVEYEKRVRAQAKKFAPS
PHOSPHO1 inh: inhibitors of human PHOSPHO1 phosphatase; Q8TCT1; recombinant PHOSPHO1, absorbance phosphatase assay; inhibition, % at 13.3 µM; hit rate 1.1% among 290,000; in the data active = inhibition above about 60%
Target sequence (Q8TCT1 whole entry, looked up): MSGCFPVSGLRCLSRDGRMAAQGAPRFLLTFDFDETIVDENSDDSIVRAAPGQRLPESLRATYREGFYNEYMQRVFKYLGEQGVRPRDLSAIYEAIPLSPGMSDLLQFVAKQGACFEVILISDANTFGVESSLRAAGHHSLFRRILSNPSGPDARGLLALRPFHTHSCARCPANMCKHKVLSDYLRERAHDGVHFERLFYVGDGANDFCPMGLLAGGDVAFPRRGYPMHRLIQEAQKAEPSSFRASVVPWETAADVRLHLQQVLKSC
HCV NS3 hel inh: inhibitors of Hepatitis C virus NS3 helicase. NS3 helicase DNA unwinding, Cy5 molecular beacon fluorescence. inhibition, % at 10.9 µM. hit rate 0.56% among 290,000;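 active = inhibition above the mean of all tested compounds plus 3 SD, set per campaign, cut at about 35% in these data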;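 note: 0% = DMSO wells and 100% = thioflavine S control wells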
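assay system = NS3 helicase fragment of HCV | buffer or medium = MOPS pH 6.5, MgCl2, DTT, Tween20, BSA | timing = 60 min unwinding reaction at 25 °C after ATP addition | signal = Cy5 beacon fluorescence read at start and 1 h | read-out basis = % inhibition of unwinding | control set = low DMSO, high thioflavine S at 110 µM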
IMP-1 inhibitor: inhibitors of Pseudomonas aeruginosa IMP-1 metallo-beta-lactamase; AID 1556; hit rate 0.45% among 290,000; inhibition, % at 5.6 µM; purified IMP-1, nitrocefin hydrolysis, epi-absorbance fluorescence;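 active = inhibition above the mean plus 3 SD of all compounds in the same screening run, cut at about 4.5% in these data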;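 note: 0% = IMP-1 with DMSO and 100% = DMSO wells lacking enzyme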
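System: purified recombinant IMP-1 beta-lactamase. Medium: Zinc- and detergent-supplemented HEPES buffer, pH 7.1. Compound: one 5.6 µM dose […]. Schedule: 15 min preincubation plus 25 min reaction at 25 °C. Technique: Epi-absorbance fluorescence, 480 nm excitation, 530 nm emission.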
* hit, by the source's call; . = no result given. Shown are actives, neighbours in structure and some others; about 3.1% of the full set was active somewhere.

SMILES	HCV core dimer	VIM-2 inh	SUMO HTRF inh	PHOSPHO1 inh	HCV NS3 hel inh	IMP-1 inhibitor
CCN(CC(=O)NCc1cccs1)C(=O)c1ccc(OC)c(OC)c1	0	.	.	.	.	.
COc1ccc(-c2nnc3sc(-c4ccccn4)nn23)cc1	10	.	19	11	.	.
Cc1c(OC(C)C(=O)NCC2CCC(C(=O)O)CC2)ccc2c3c(c(=O)oc12)CCCC3 (stereo unspecified)	-5	-2	3	20	-4	-4
CC(C)Cc1cc(CN2CCC(CO)(Cc3ccccc3)CC2)[nH]n1	1	-2	-2	20	4	-3
O=C(CSc1nnc(COc2ccc(Cl)cc2)n1Cc1ccco1)c1ccccc1F	0	-1	5	96*	-4	-3
COc1ccc(CN2CCCC(C(=O)c3cccc(OC(C)C)c3)C2)cc1Cn1cccn1 (stereo unspecified)	-5	-6	6	41	-36	-2
Cc1cc([N+](=O)[O-])cc2c1NC(c1ccccn1)C1CC=CC21 (stereo unspecified)	49*	-1	22	53	9	-1
CC(=O)Nc1nc(-c2cc([N+](=O)[O-])cs2)cs1	0	-3	-1	39	4	-4
CN(CC(=O)NCc1ccccc1)Cc1cccc(F)c1	.	-2	8	38	0	5.6*
O=C(NCCc1cccc(Cl)c1)c1cccs1	-6	-3	-7	37	3	-1
N#C/C(=C\c1ccc(C#N)cc1)C(=O)c1ccccc1	.	0	16	51	24	-1
COc1ccc(C(=O)Oc2ccc[nH]c2=O)cc1	-5	2	10	2	2	0
COC(=O)C(C)Sc1n[nH]c(=S)s1 (stereo unspecified)	-6	-4	8	102*	6	-5
CN1CCC(OC(=O)c2cc3cc(Cl)cc(Cl)c3oc2=O)CC1	0	7	11	61*	1	-3
COc1ccc(Nc2cc(C)nc3c(C)cccc23)cc1OC	-8	10*	20	41	6	-2
CC(C)Nc1nc(Cl)nc(N(C#N)CN2C(=O)c3ccccc3C2=O)n1	12	-4	0	-12	8	-3
CCC(C)(C)n1nnnc1C(c1cc2cc(C)ccc2[nH]c1=O)N1CCCc2ccccc21 (stereo unspecified)	17	-1	27	75*	5	-5
COc1cccc(/C=C2/C(=O)NN(c3ccccc3)C2=O)c1	.	-1	-2	29	24	-1
COc1cc(/C=C(\C#N)C(=O)NCC2CCCO2)ccc1OCCC(C)C (stereo unspecified)	3	-1	15	-20	-12	-2
C=CCn1c(-c2ccccc2OC)n[nH]c1=S	3	9.8*	0	11	9	-2
Cc1cc(-n2ccnc2)n2c(nc3ccccc32)c1C#N	1	7.7*	27	11	11	3
CCN(CC)c1ccc(NC(=O)c2ccc(Br)o2)cc1	-24	1	-10	71*	-5	-3
O=C(COc1ccc(S(=O)(=O)N2CCOCC2)cc1Cl)NCc1ccco1	-4	-3	0	11	1	5.4*
O=C(COC(=O)c1cc2ccccc2cc1O)Nc1cccnc1Cl	4	-3	2	-2	6	-2
Cn1c(=O)n(C)c2cc(NC(=O)COc3ccc(Cl)cc3)ccc21	0	-3	11	2	12	-4
SMILES	HCV core dimer	VIM-2 inh	SUMO HTRF inh	PHOSPHO1 inh	HCV NS3 hel inh	IMP-1 inhibitor
CC(=O)Oc1ccc(Cn2cnc3cc4ccccc4cc32)cc1	0	0	-5	-14	-9	5.5*
Cc1[nH]c2ccccc2c1C(=O)COC(=O)c1ccc([N+](=O)[O-])s1	9	0	-2	48	15	-3
CC1CCCCN1CCNC(=O)c1cc2c(-c3ccccc3F)nn(C)c2s1 (stereo unspecified)	1	8.9*	21	-2	-25	-3
O=C(Oc1ccc[nH]c1=O)c1cc([N+](=O)[O-])cc([N+](=O)[O-])c1	4	-2	98*	34	2	-1
Cc1ccc(C(=O)Cn2c(=N)n(N)c3ccccc32)cc1	2	0	2	4	-13	-2
CCN1CCN(CCOc2cccc(Oc3ccccc3)c2)CC1	-6	-3	4	37	-15	-1
